This is an account of results in ChEMBL document CHEMBL3286111, “Tryptophan hydroxylase 1 (Tph-1)-targeted bone anabolic agents for osteoporosis” (J Med Chem, 2014).

The nature of this data set: Cytotoxicity against rat RBL2H3 cells by MTT assay. The data set is classed as cell-based. More on the design: concentration or dose not given beside the values. Particulars: rbl-2h3. The procedure, abridged:
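RBL2H3 cells (α-MEM) or PC12 cells (D-MEM), both with 10% FBS, treated at a single dose in 0.1% DMSO; 0.1% DMSO control; 37 °C, 5% CO2. MTT (5 mg/mL) added 4 h before the end, then SDS/DMF lysis buffer (pH 7.2) for 6 h; absorbance read at 570 nm. Cytotoxicity % calculated from background-corrected OD versus control.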
Compound `COC(=O)C(Cc1ccccc1)NC(=O)[C@]12CC[C@@H](C)[C@H](C)[C@H]1C1=CC[C@@H]3[C@@]4(C)Cc5cn[nH]c5C(C)(C)[C@@H]4CC[C@@]3(C)[C@]1(C)CC2` (some centres not stated) gave an Activity of 1.9%. The compound `C[C@H]1[C@H](C)CC[C@]2(C(=O)NCCN3CCCCC3)CC[C@]3(C)C(=CC[C@@H]4[C@@]5(C)Cc6nc7ccccc7nc6C(C)(C)[C@@H]5CC[C@]43C)[C@H]12` yielded an Activity of 52.1%. As for `COC(=O)C(CC(C)C)NC(=O)[C@]12CC[C@@H](C)[C@H](C)[C@H]1C1=CC[C@@H]3[C@@]4(C)Cc5cnn(-c6ccc(F)cc6)c5C(C)(C)[C@@H]4CC[C@@]3(C)[C@]1(C)CC2` (some centres not stated), the Activity was found to be 1%. Compound `C[C@H]1[C@H](C)CC[C@]2(C(=O)O)CC[C@]3(C)C(=CC[C@@H]4[C@@]5(C)CC[C@H](O)C(C)(C)[C@@H]5CC[C@]43C)[C@H]12` [URSOLIC ACID] registered an Activity of 10%. On to `COC(=O)C(Cc1ccccc1)NC(=O)[C@]12CC[C@@H](C)[C@H](C)[C@H]1C1=CC[C@@H]3[C@@]4(C)Cc5nc6ccccc6nc5C(C)(C)[C@@H]4CC[C@@]3(C)[C@]1(C)CC2` (some centres not stated), for which the Activity worked out at 12.4%.

The compound `CCOC(=O)CNC(=O)[C@]12CC[C@@H](C)[C@H](C)[C@H]1C1=CC[C@@H]3[C@@]4(C)C=C(C#N)C(=O)C(C)(C)[C@@H]4CC[C@@]3(C)[C@]1(C)CC2` showed an Activity of 50.1%. For `C[C@H]1[C@H](C)CC[C@]2(C(=O)O)CC[C@]3(C)C(=CC[C@@H]4[C@@]5(C)Cc6nc7cc(Cl)c(Cl)cc7nc6C(C)(C)[C@@H]5CC[C@]43C)[C@H]12`, the Activity was 2.2%.

The compound `C[C@H]1[C@H](C)CC[C@]2(C(=O)NC3CCN(Cc4ccccc4)CC3)CC[C@]3(C)C(=CC[C@@H]4[C@@]5(C)Cc6nc7ccccc7nc6C(C)(C)[C@@H]5CC[C@]43C)[C@H]12` came in with an Activity of 51.1%. The compound `C[C@H]1[C@H](C)CC[C@]2(C(=O)O)CC[C@]3(C)C(=CC[C@@H]4[C@@]5(C)C=C(C#N)C(=O)C(C)(C)[C@@H]5CC[C@]43C)[C@H]12` yielded an Activity of 4.3%. With `COC(=O)C(Cc1ccccc1)NC(=O)[C@]12CC[C@@H](C)[C@H](C)[C@H]1C1=CC[C@@H]3[C@@]4(C)Cc5cnn(-c6ccccc6)c5C(C)(C)[C@@H]4CC[C@@]3(C)[C@]1(C)CC2` (some centres not stated), the Activity turned out to be 0.9%. The compound `COC(=O)C(Cc1ccccc1)NC(=O)[C@]12CC[C@@H](C)[C@H](C)[C@H]1C1=CC[C@@H]3[C@@]4(C)CCC(=O)C(C)(C)[C@@H]4CC[C@@]3(C)[C@]1(C)CC2` (some centres not stated) gave an Activity of 1.1%.

`COC(=O)C(CC(C)C)NC(=O)[C@]12CC[C@@H](C)[C@H](C)[C@H]1C1=CC[C@@H]3[C@@]4(C)C=C(C#N)C(=O)C(C)(C)[C@@H]4CC[C@@]3(C)[C@]1(C)CC2` (some centres not stated): the Activity is given as 58.1%.

For `CCOC(=O)CNC(=O)[C@]12CC[C@@H](C)[C@H](C)[C@H]1C1=CC[C@@H]3[C@@]4(C)Cc5c([nH]c6ccc(Cl)cc56)C(C)(C)[C@@H]4CC[C@@]3(C)[C@]1(C)CC2`, the Activity came out at 14.7%. Compound `CCOC(=O)CNC(=O)[C@]12CC[C@@H](C)[C@H](C)[C@H]1C1=CC[C@@H]3[C@@]4(C)Cc5nc6cc(Cl)c(Cl)cc6nc5C(C)(C)[C@@H]4CC[C@@]3(C)[C@]1(C)CC2` returned an Activity of 2%. Compound `CCOC(=O)CNC(=O)[C@]12CC[C@@H](C)[C@H](C)[C@H]1C1=CC[C@@H]3[C@@]4(C)Cc5cncnc5C(C)(C)[C@@H]4CC[C@@]3(C)[C@]1(C)CC2` showed an Activity of 1.9%.

In turn, `COC(=O)C(Cc1ccccc1)NC(=O)[C@]12CC[C@@H](C)[C@H](C)[C@H]1C1=CC[C@@H]3[C@@]4(C)Cc5cncnc5C(C)(C)[C@@H]4CC[C@@]3(C)[C@]1(C)CC2` (some centres not stated) yielded an Activity of 2.6%. The same measure for `COC(=O)C(Cc1ccccc1)NC(=O)[C@]12CC[C@@H](C)[C@H](C)[C@H]1C1=CC[C@@H]3[C@@]4(C)C=C(C#N)C(=O)C(C)(C)[C@@H]4CC[C@@]3(C)[C@]1(C)CC2` (some centres not stated): 5.4%.
